RAD54 branch – inhibitors of human RAD54 branch migration. Q92698. RAD54 Holliday junction branch migration, FAM/BHQ fluorescence. inhibition, % at 10.4 µM. 360,000 compounds, 0.14% hits;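 active = mean normalized replicate activity at least 40 and at least half of replicates scoring 40 or more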;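 also: 0% = median of neutral control wells and 100% = median of positive control wells; inhibitors cause a drop in the FAM fluorescence signal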
Target sequence (Q92698 whole entry, looked up): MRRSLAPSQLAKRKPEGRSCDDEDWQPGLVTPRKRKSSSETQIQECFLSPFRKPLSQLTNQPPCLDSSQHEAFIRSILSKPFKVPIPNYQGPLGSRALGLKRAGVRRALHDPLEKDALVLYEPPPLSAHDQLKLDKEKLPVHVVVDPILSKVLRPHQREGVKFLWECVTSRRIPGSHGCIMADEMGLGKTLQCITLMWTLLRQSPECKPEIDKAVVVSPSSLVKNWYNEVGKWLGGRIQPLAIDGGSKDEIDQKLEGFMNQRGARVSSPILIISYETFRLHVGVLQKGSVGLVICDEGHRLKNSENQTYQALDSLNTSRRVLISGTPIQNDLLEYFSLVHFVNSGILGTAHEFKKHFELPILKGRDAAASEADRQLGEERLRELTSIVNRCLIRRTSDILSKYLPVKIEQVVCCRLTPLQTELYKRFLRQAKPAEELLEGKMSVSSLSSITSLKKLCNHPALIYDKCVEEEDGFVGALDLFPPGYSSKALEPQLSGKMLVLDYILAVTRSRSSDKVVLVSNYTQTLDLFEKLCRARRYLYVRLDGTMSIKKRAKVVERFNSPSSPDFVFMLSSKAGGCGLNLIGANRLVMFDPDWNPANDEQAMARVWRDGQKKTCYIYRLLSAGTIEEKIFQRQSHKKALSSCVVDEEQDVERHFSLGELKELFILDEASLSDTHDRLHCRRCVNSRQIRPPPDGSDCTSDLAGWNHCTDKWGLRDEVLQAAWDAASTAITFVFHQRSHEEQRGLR
VIM-2 inh – inhibitors of Pseudomonas aeruginosa VIM-2 metallo-beta-lactamase; purified VIM-2, nitrocefin hydrolysis, epi-absorbance fluorescence; inhibition, % at 5.6 µM; 290,000 compounds, 0.89% hits; AID 1527;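 active = inhibition above the mean of all tested compounds plus 3 SD, cutoff set per screening run, cut at about 7.5% in these data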;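 also: red hydrolysis product quenches plate fluorescence so inhibitors raise well fluorescence; 0% = enzyme with DMSO and 100% = DMSO without enzyme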
IMP-1 inh – inhibitors of Pseudomonas aeruginosa IMP-1 metallo-beta-lactamase | purified IMP-1, nitrocefin hydrolysis, epi-absorbance fluorescence | inhibition, % at 5.6 µM | 290,000 compounds, 0.45% hits | AID 1556;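 active = inhibition above the mean plus 3 SD of all compounds in the same screening run, cut at about 4.5% in these data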;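 also: 0% = IMP-1 with DMSO and 100% = DMSO wells lacking enzyme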
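Material – recombinant IMP-1 enzyme, purified · Amount – IMP-1 0.2 nM before substrate addition · Medium – HEPES buffer pH 7.1 with ZnSO4 and Brij 35 · Timing – 25 °C, 15 min preincubation, 25 min reaction · Measured by – plate fluorescence quenching by hydrolysis product, ex 480/em 530 nm · Read-out – percent enzyme inhibition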
PvdQ inh – blocks Pseudomonas aeruginosa PvdQ acylase activity | inhibition, % at 10 µM | purified PvdQ acylase, fluorescence plate reader | 340,000 compounds, 0.063% hits; in the data active = inhibition above about 30%, passing the limit was not always enough;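 also: 0% = vehicle neutral wells and 100% = reference inhibitor wells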
DNA FID counter – counter-screen for HCV NS3 helicase inhibitors: DNA intercalator displacement | AID 1845 | inhibition, % at 7.9 µM | DNA fluorescent intercalator displacement, fluorescence | 290,000 compounds, 0.17% hits; in the data active = inhibition above about 37%;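 also: 0% = vehicle and 100% = reference compound; higher means more ethidium bromide displaced from hairpin DNA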
* = called active by the depositor; nt = not tested or not shown. Most compounds without a hit are left out; they make up all but 1% or so of the library.

SMILES | RAD54 branch | VIM-2 inh | IMP-1 inh | PvdQ inh | DNA FID counter
COCCNC(=O)C[C@H]1C[C@@H]2c3cc(NC(=O)Nc4ccccc4F)ccc3O[C@@H]2[C@@H](CO)O1 | -13 | nt | nt | nt | nt
COc1ccccc1C1C(C(N)=O)=C(C)Nc2ncnn21 (stereo not given) | -4 | 1 | 6.8* | 6 | 0
CCN(CC)CCCN(C(=O)c1ccco1)c1nc(-c2ccc(C)cc2)cs1 | 25 | -6 | -1 | -13 | 21
Cn1cccc1C(C#N)c1cccc(F)c1C#N (stereo not given) | nt | -2 | -2 | 60* | 3
CO[C@H]1CN(C)C(=O)c2cc(NC(=O)C3CC3)ccc2OC[C@@H](C)N(Cc2ccccc2)C[C@H]1C | 3 | nt | nt | nt | nt
CCOC(OCC)c1cn(Cc2ccc3c(c2)C(=O)c2ccccc2C3=O)nn1 | nt | 9.9* | -1 | nt | -25
O=C(O)Cn1nc2c3c(cccc3c1=O)-c1ccccc1-2 | 10 | 7.8* | -4 | 8 | -8
C[C@H](CO)N1C[C@H](C)[C@@H](CN(C)Cc2ccc(Cl)c(Cl)c2)Oc2ccc(NC(=O)Nc3ccccc3)cc2CC1=O | 6 | nt | nt | nt | nt
COCCCn1c(C(=O)N2CCOCC2)cc2c(=O)n3ccccc3nc21 | -3 | 0 | 42* | 0 | -13
COc1ccc(S(=O)(=O)Nc2ccc3c(c2)C(=O)N([C@@H](C)CO)C[C@@H](C)[C@@H](CN(C)C)OCCCC[C@H](C)O3)cc1 | -1 | nt | nt | nt | nt
COc1ccc(S(=O)(=O)N2CCOCC2)cc1NC(=O)Cc1coc2cc(C)c(C)cc12 | -8 | -1 | 71* | -11 | -35
O=C(COc1ccccc1)Nc1cccc2c1CCCC2 | nt | 1 | -1 | -12 | -17
Cc1ccc(SC(C)C(=O)Nc2ncn[nH]2)cc1 (stereo not given) | -3 | -6 | 39* | -12 | -4
CCN(CC(=O)Nc1ccc(NC(C)=O)cc1)CC(=O)Nc1ccc(Cl)c(Cl)c1 | -13 | 0 | 5.9* | -6 | 6
CC(C)NC(=O)Nc1ccc2c(c1)CC(=O)N([C@H](C)CO)C[C@@H](C)[C@@H](CN(C)C(=O)Nc1ccc(F)cc1)O2 | -24 | nt | nt | nt | nt
CSCCC(NC(=O)C1CC1)c1nc2ccccc2[nH]1 (stereo not given) | -6 | 0 | 4.8* | -15 | 0
O=c1cc(-c2ccccc2)oc2cc(O)c(O)c(O)c12 | 13 | nt | nt | 5 | nt
C[C@@H]1CN([C@@H](C)CO)C(=O)c2cc(C3=CCCCC3)cnc2O[C@H]1CN(C)C(=O)c1ccc2c(c1)OCO2 | 7 | nt | nt | nt | nt
COc1ccc(OC)c2c1C(=O)c1ccccc1C2=O | nt | 7 | -1 | nt | 15
O=C(c1ccco1)N1CCN(c2c([N+](=O)[O-])nn(-c3cccc(Cl)c3)[n+]2[O-])CC1 | -5 | -3 | 7.8* | -5 | -5
CC(C)C1Nc2ccc(S(N)(=O)=O)cc2C2C=CCC21 (stereo not given) | -16 | -3 | -3 | -9 | 4
CNC[C@@H](C)NC[C@@H](Cc1ccccc1)NCCc1ccccc1 | -13 | 12* | 0 | -8 | 17
CN1CCc2c(sc(NC(=O)c3ccco3)c2C(N)=O)C1 | 25 | 4 | -1 | 3 | 1
COC(=O)c1cc(-c2ccc(Br)cc2)on1 | -1 | -2 | -3 | 92* | -6
O=C(c1cc2c(=O)n3ccccc3nc2s1)N1CCN(Cc2ccccc2)CC1 | 6 | 8.2* | -2 | -9 | -27
SMILES | RAD54 branch | VIM-2 inh | IMP-1 inh | PvdQ inh | DNA FID counter
CCc1ccc(/C=C/c2c[nH]c3ccccc23)[n+](CC)c1 | nt | -3 | -1 | -8 | 1
CC(C)C#Cc1cnc2c(c1)C(=O)N([C@H](C)CO)C[C@H](C)[C@H](CN(C)C(=O)c1ccc3c(c1)OCO3)O2 | 4 | nt | nt | nt | nt
COc1ccc(C)cc1N(CC(=O)O)S(=O)(=O)c1ccc(C)cc1 | -3 | -4 | -4 | -11 | -23
O=C(CSc1nc2ccccc2s1)NNC(=S)Nc1ccc(Br)cc1 | 3 | -5 | -5 | -14 | -40
Cc1cccc(NC(=S)NNC(=O)CCn2nc(C)c([N+](=O)[O-])c2C)c1 | -1 | 8.2* | -7 | 13 | -2
O=c1oc2ccccc2nc1/C=C(O)/C=C/c1ccc(F)cc1 | -12 | -3 | -2 | -14 | 40*
COc1ccc(CCC(=O)Nc2nnc(C(F)(F)F)s2)cc1 | 1 | -3 | 8.7* | -10 | -17
COc1ccc(CCNC(=O)c2cccc(S(=O)(=O)N3CCc4ccccc4C3)c2)cc1 | -2 | nt | nt | 44* | nt
CCCNC(=O)C[C@@H]1CC[C@H]2[C@@H](COC[C@@H](O)CN2CC2CCCCC2)O1 | -10 | nt | nt | nt | nt
CCCCN(CC)CCNC(=O)c1cc2c(=O)[nH]c3ccccc3c2n1C | nt | 6 | -1 | -18 | 5
Cc1cccc(Nc2nc(N)c([N+](=O)[O-])c(NCc3ccccc3)n2)c1 | 2 | 0 | -1 | -11 | -6
Cc1ccc(-c2ccccc2[C@@H]2C[C@H]3CN(C)C(=O)[C@]34CCCN24)o1 | -7 | -3 | -3 | -8 | -6
CNC[C@@H]1Oc2cc(C#Cc3ccccc3OC)ccc2S(=O)(=O)N([C@H](C)CO)C[C@H]1C | -7 | nt | nt | nt | nt
CN(C)CCCNC(=S)N(CCCN(C)C)Cc1cc2cc3c(cc2[nH]c1=O)OCO3 | 29 | 3 | -3 | -6 | 17
Cc1ccc(NC(=O)C2=C(C(=O)O)CCCC2)cc1Br | -1 | 3 | 13* | -16 | 5
CCOc1ccccc1N(CC(=O)OC)S(C)(=O)=O | -11 | -2 | 4.9* | -11 | -3
Cc1cn(-c2cc(NC(=O)c3ccc(C)c(NC(=O)c4cccc(-c5cn[nH]c(=O)c5)c4)c3)cc(C(F)(F)F)c2)cn1 | -4 | 2 | 20* | 1 | -17
CCN1CCN(Cc2ccc(NC(=O)c3cc(NC(=O)c4cc(C)on4)cc(OC)c3)cc2C(F)(F)F)CC1 | 14 | 1 | 0 | -12 | 42*
Nc1nonc1C(=O)NCCNCc1ccccc1OCc1ccccc1F | -13 | -2 | -5 | -11 | 21
CN(C)CCCNC(=O)/C(=C\c1ccc(-c2cccc([N+](=O)[O-])c2)o1)NC(=O)c1ccccc1 | nt | 3 | -3 | 9 | 44*
CCCCN(CC)CCCNC(=O)c1cc2c(=O)[nH]c3ccccc3c2s1 | 39 | 11* | -3 | -13 | 9
Cc1cc(C(=O)Nc2sc3c(c2C#N)CCC(C(C)(C)C)C3)no1 (stereo not given) | 2 | -2 | -3 | -3 | -4
C[C@@H]1CN([C@H](C)CO)C(=O)c2cccc(N(C)C)c2O[C@@H]1CN(C)Cc1ccccc1 | 6 | nt | nt | nt | nt
COCC(=O)Nc1ccc2c(c1)C(=O)N(C)[C@H]1CC[C@@H](CC(=O)NC3CCCC3)O[C@@H]1CO2 | -2 | nt | nt | nt | nt
CCCc1cc(NCCCO)n2c(nc3ccccc32)c1C#N | -5 | 10* | 0 | nt | -12
O=[N+]([O-])c1cc2oc3c(c2c(C=NCc2ccccc2)c1O)CCCC3 | nt | -4 | 1 | -7 | -2
COc1ccccc1/C=C/C=C1\Oc2c(ccc(O)c2CN2CCN(CCO)CC2)C1=O | -160 | 2 | 27* | 14 | 6
